GAA850 FXN act: activators of GAA850 frataxin (FXN) promoter | HEK293 lucGAA850 FXN promoter luciferase reporter, 24 h; percent of 10 µM SAHA response | activation, % at 6 µM | 360,000 tested, 0.56% active | AID 540364;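 active = activation above the average of all compounds screened plus 3 SD, cutoff fixed separately per campaign, cut at about 7.5% in these data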;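 note: 0% = DMSO wells and 100% = 10 µM SAHA wells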
HIV Env fusion: blocks HIV Env-driven cell-cell fusion; inhibition, % at 12.3 µM; HeLa-JRFL Env/CEM21 cell fusion, luciferase; 360,000 tested, 1.1% active;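 active = mean replicate inhibition score of at least 50 and every replicate individually at or above 50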;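 note: 0% = plate neutral controls and 100% = maraviroc near 300 nM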
GalR3 antag: blocks the human galanin receptor 3. O60755. HEK293 GalR3-CNG cAMP membrane potential fluorescence; galR3 body fused to GalR1 C-terminus. inhibition, % at 3 µM. 360,000 tested, 0.44% active. AID 651719;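 active = inhibition above the screen-wide average plus 3 SD, cut at about 13% in these data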;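 note: forskolin and galanin both at EC90 stimulate the cells; cAMP rise reported by CNG channel membrane potential dye signal; 0% = forskolin plus galanin with DMSO and 100% = forskolin alone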
Target sequence (O60755 1-299 limits assumed): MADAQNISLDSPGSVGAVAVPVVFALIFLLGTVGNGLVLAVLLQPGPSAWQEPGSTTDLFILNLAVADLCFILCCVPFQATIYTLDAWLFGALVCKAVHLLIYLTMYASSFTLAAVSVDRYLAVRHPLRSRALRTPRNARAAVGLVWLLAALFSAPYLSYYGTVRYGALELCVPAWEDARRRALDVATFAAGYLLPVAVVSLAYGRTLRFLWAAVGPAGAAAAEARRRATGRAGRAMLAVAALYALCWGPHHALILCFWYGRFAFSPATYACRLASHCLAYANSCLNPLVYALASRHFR
NR2E3 ag-1: agonists of human nuclear receptor NR2E3 | GST-NR2E3/biotin-RetCOR TR-FRET, 1536-well | 320,000 tested, 0.12% active | inhibition of corepressor binding, % at 4.78 µM | Q9Y5X4;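 active = percent inhibition above the cutoff of mean plus 3 SD of all tested compounds, set per screening campaign, cut at about 20% in these data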;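 note: 0% = DMSO wells and 100% = biotin wells as full block of FRET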
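Test system – NR2E3–RetCOR corepressor complex · Quantity – NR2E3 fusion 1.35 nM · Buffer or medium – Tris pH 7.5 · Incubation – Compound–protein incubation for 5 h at 4 °C · Technique – TR-FRET, Eu(K)-anti-GST donor, streptavidin-D2 acceptor, ex 340, em 617/671 nm · Evaluation – percent inhibition of 671/617 nm emission ratio versus biotin and DMSO controls · Plate – 1536-well format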
NR2E3 ag-2: agonists of human NR2E3 nuclear receptor | Q9Y5X4 | CHO-S Gal4-NCOR/VP16-NR2E3 two-hybrid, luciferase | inhibition of corepressor binding, % at 3.98 µM | 360,000 tested, 0.35% active;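 active = inhibition above the mean of all tested compounds plus 3 SD, cut at about 70% in these data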;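 note: 0% = DMSO with NR2E3 transfected cells and 100% = cells lacking NR2E3 construct; higher means lower luciferase signal from less NR2E3 corepressor binding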
V-ATPase pH: yeast V-ATPase proton transport regulation by pHLuorin. S. cerevisiae, pHLuorin cytosolic pH fluorescence. response, % at 10 µM. 350,000 tested, 0.37% active; in the data active = response mostly above about 7.3%, no sharp cut-off; inactive = mostly below about 5.4%; note: actives read high
The depositor's hits bear a star; nt = no result shown; [ ] = dose if it differs, or a comment. In the library only some 2.2% were active in any assay of this set; here they are far more common.

SMILES | GAA850 FXN act | HIV Env fusion | GalR3 antag | NR2E3 ag-1 | NR2E3 ag-2 | V-ATPase pH
COc1cccc(/C=N/NC(=O)CC2C(=O)NN=C2C)c1O (stereo not drawn) | 0 | 70* | -3 | -3 | 2 | 3
CO[C@H]1CN(C)C(=O)c2ccc(NC(=O)C3CC3)cc2OC[C@@H](C)N(C(=O)c2ccccn2)C[C@H]1C | nt | -11[16.7 µM] | nt | nt | nt | nt
CC(C)Oc1ccc(C(CCNCc2ccc(O)cc2)c2ccccc2)cc1 (stereo not drawn) | -4 | 17 | -11 | nt | 15 | 3
COc1ccc(-c2cn3c(C)c(C(=O)Nc4ccncc4)sc3n2)cc1 | -1 | -7 | nt | -5 | 15 | -3
COc1cc(/C=C/C(=O)c2ccc(NS(=O)(=O)c3ccc(C)cc3)cc2)cc(OC)c1O | 0 | 23 | 0 | 0 | -1 | 113*
O=C(C[C@H]1CC[C@@H](NC(=O)c2ccccc2)[C@H](CO)O1)NCc1ccc(Oc2ccccc2)cc1 | nt | 66*[16.7 µM] | nt | nt | nt | nt
C[C@H]1CN([C@@H](C)CO)C(=O)Cc2cc(NC(=O)Cn3cnnn3)ccc2O[C@@H]1CN(C)C(=O)Nc1ccc2c(c1)OCO2 | nt | -3[16.7 µM] | nt | nt | nt | nt
CCN(CC)C(=O)c1ncn2c1C(=O)NC[C@@H]2C | nt | 117* | -3 | nt | nt | nt
Cc1ccc(S(=O)(=O)N2CC3(O)CN(C(=O)OC(C)C)N(C(=O)OC(C)C)CC3(OC(=O)NC3CCCC3)C2)cc1 (stereo not drawn) | 0 | 75* | -6 | nt | -1 | 3
CCOc1ccc(OCCC(=O)OCC(=O)N2CCN(S(=O)(=O)c3ccc(Cl)cc3)CC2)cc1 | 9.7* | -3 | 0 | 4 | -30 | 5
CCCCNC(=S)N/N=C/C1=CCC2CC1C2(C)C (stereo not drawn) | -1 | 84* | -9 | -1 | 10 | -1
CCN(CC)S(=O)(=O)c1cc([N+](=O)[O-])ccc1NNC(=O)Nc1ccccc1OC | -1 | -38 | 7 | 1 | -22 | 12
Cc1ccc(N(Cc2cc(=O)[nH]c3ccccc23)C(=O)CCl)c(C)c1 | -13 | 55* | -10 | 0 | 18 | 2
O=C(COC(=O)c1ccccc1F)NNC(=O)c1ccccc1 | -2 | 0 | 0 | -2 | 1 | -1
CN(C)C(=O)C[C@H]1CC[C@H]2[C@@H](COC[C@H](O)CN2C(=O)c2ccncc2)O1 | nt | -6[16.7 µM] | nt | nt | nt | nt
O=C(Nc1cccc(NC(=O)c2cccc(F)c2)n1)c1cccc(F)c1 | 1 | -14 | -7 | 2 | -52 | -1
COc1ccc(N(CC(=O)NCCSCc2ccc(Cl)cc2)S(C)(=O)=O)cc1Cl | 7 | 121* | -11 | -1 | -13 | 1
Cc1ccc(NC(=O)[C@@H]2CCCN2S(=O)(=O)c2ccccc2C(F)(F)F)cc1S(=O)(=O)N1CCOCC1 | 7 | 57* | 7 | -1 | -9 | -3
CN(C)C(=O)C[C@@H]1CC[C@H]2[C@H](COc3ccc(NC(=O)C4CCOCC4)cc3C(=O)N2C)O1 | nt | 8[16.7 µM] | nt | nt | nt | nt
O=C(NC(=S)Nc1ccc2c(c1)OCCO2)c1cccc(Br)c1 | 5 | -63 | 1 | -2 | -123 | -1
Cc1ccnc(NC(=O)CCNC(=O)c2ccc(Br)cc2)c1 | 1 | 57* | -6 | nt | -10 | 0
CC(C)(CO)NCc1cccc(OCc2ccc(Cl)cc2)c1 | 4 | -43 | -7 | -2 | 7 | 0
COC(=O)C[C@H]1C=C[C@H](NC(=O)c2ccccn2)[C@@H](CO)O1 | nt | 72* | -8 | nt | nt | nt
Cc1ccc2c(c1)C(=C(C#N)C#N)CCN2 | -1 | 76* | -4 | nt | -25 | 3
C[C@H](CO)N1C[C@H](C)[C@@H](CN(C)C(=O)C2CCCCC2)Oc2ncc(-c3ccncc3)cc2C1=O | nt | -11[16.7 µM] | nt | nt | nt | nt
O=C(C[C@H]1C[C@@H]2c3cc(NC(=O)c4ccc5c(c4)OCO5)ccc3O[C@@H]2[C@@H](CO)O1)NCC(F)(F)F | nt | -19[16.7 µM] | nt | nt | nt | nt
CC(C)NC(=O)N(C)C[C@@H]1OCCCC[C@@H](C)Oc2ccc(NC(=O)CCC(F)(F)F)cc2C(=O)N([C@H](C)CO)C[C@H]1C | nt | 0[16.7 µM] | nt | nt | nt | nt
CC(C)NC(=O)N(C)C[C@H]1Oc2ncc(C#Cc3ccccc3F)cc2C(=O)N([C@@H](C)CO)C[C@@H]1C | nt | -4[16.7 µM] | nt | nt | nt | nt
C[C@@H]1CN([C@@H](C)CO)S(=O)(=O)c2ccc(-c3cccnc3)cc2O[C@H]1CN(C)C | nt | 8[16.7 µM] | nt | nt | nt | nt

High-throughput results (PubChem)
